Published values collected from several papers.
Compare with care: the assays were run in different laboratories.
Target: Serine/threonine-protein kinase Nek4 (NEK4, Homo sapiens, UniProt P51957)

SMILES | observed | method | concentration | remaining binding [%]
C[C@H](c1cccc(C#N)c1)n1cc(Cl)cc(C(N)=O)c1=N | cell-free assay | competition with immobilised ligand | 1 µM | 100
N[C@@H]1CCN(c2nccc(-c3cnn4ncccc34)n2)C1 | binding | – | 1 µM | 100
O=C(c1ccc(Nc2ncc(Cl)c(-c3ccc(Cl)s3)n2)cc1)N1CCC(N2CCCC2)CC1 | binding | competition with immobilised ligand | 1 µM | 30
FC(F)(F)c1ccc2c(c1)nc(-c1cccnc1)n2C1CC1 | cell-free assay | competition with immobilised ligand | 1 µM | 100
COc1ncc2cc3ccccc3nc2c1C#N | cell-free assay | competition with immobilised ligand | 5 µM | 93
c1cncc(-c2cccc(Nc3nccc(NC4CCCCC4)n3)c2)c1 | binding | competition with immobilised ligand | 10 µM | 100
Cn1nc(C(F)(F)F)cc1-c1cnc(N2CCc3cc(S(=O)(=O)Nc4c(F)cc(Cl)cc4F)cc(N4CCCC4=O)c32)nc1 | cell-free assay | competition with immobilised ligand | 1 µM | 72
O=C(c1ccc(Nc2nccc(-c3cc4ccccc4s3)n2)cc1)N1CCC(N2CCCC2)CC1 | binding | competition with immobilised ligand | 1 µM | 100
CN(C)c1nccc(-c2cnn3ncccc23)n1 | binding | – | 1 µM | 98
CCCCN(CCCC)C(=O)CN1C[C@@H](c2cc(OC)c3c(c2)OCO3)[C@H](C(=O)O)[C@H]1CC(C)(C)CCC | cell-free assay | competition with immobilised ligand | 1 µM | 93.9
C=CC(=O)N1CCC(C(=O)NCC(=O)N2CCN(c3nc(-c4cnc(N)nc4C(F)F)nc(N4CCOCC4)n3)CC2)CC1 | binding | competition with immobilised ligand | 1 µM | 81
F[C@@H]1CCN(c2nccc(-c3cnn4ncccc34)n2)C1 | binding | – | 1 µM | 100
COc1cnc(Nc2cccc(S(N)(=O)=O)c2)nc1N1CCN(c2ccccc2)C(=O)C1 | binding | competition with immobilised ligand | 1 µM | 79
CN(CCCC(F)(F)F)c1nccc(-c2cnn3ncccc23)n1 | binding | – | 1 µM | 92
O=C(NCC1CCOCC1)c1n[nH]cc1NC(=O)c1c(F)cccc1F | binding | competition with immobilised ligand | 1 µM | 78
CN(c1ccnc(CNc2nc(Nc3ccc4c(c3)CC(=O)N4)ncc2C(F)(F)F)n1)S(C)(=O)=O | cell-free assay | competition with immobilised ligand | 1 µM | 84
Nc1ncc2c(n1)-c1c([nH]c3ccc(C#CC4CC4)cc13)CCCC2 | binding | competition with immobilised ligand | 1 µM | 84
O=C(Nc1cccnn1)N1CC(C/C=C/c2cncc(Oc3ccc(C(F)(F)F)cn3)n2)C1 | cell-free assay | competition with immobilised ligand | 1 µM | 95
C[C@@H](c1ccc(-n2cnc3c(N)ncnc32)cc1)N1CCc2nn(C)c(Cc3ccccc3)c2C1=O | binding | competition with immobilised ligand | 0.1 µM | 82
C[C@@H]1CCN(c2nccc(-c3cnn4ncccc34)n2)C1 | binding | – | 1 µM | 83
O=C(NCCCN1CCOCC1)c1ccc(Nc2nccc(-c3cc4ccccc4s3)n2)cc1 | binding | competition with immobilised ligand | 1 µM | 100
